Data on 34 compounds can be found in ChEMBL document CHEMBL1134409, “Design, synthesis, and discovery of a novel CCR1 antagonist” (J Med Chem, 2001).

Some results are limits rather than exact numbers.

For experiment [1], the target named is T1, C-C chemokine receptor type 1 (Mus musculus, UniProt P51675).
T1 sequence (P51675 whole entry): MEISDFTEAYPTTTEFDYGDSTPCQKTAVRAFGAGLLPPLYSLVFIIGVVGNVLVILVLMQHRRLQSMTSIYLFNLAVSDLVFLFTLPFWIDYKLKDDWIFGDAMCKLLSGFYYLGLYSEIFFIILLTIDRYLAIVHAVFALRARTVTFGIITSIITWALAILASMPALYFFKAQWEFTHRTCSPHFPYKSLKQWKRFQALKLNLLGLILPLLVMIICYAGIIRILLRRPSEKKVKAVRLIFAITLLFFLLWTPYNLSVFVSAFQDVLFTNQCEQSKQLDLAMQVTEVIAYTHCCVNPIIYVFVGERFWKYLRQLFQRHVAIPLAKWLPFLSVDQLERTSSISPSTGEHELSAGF
The experiment is described as follows: Inhibitory activity against [125I]-MIP-1 alpha binding to mouse CCR1 receptors. The procedure, abridged: (§1)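 Whole-cell binding. CHO cells transfected with the CCR receptor were detached with PBS(-) containing 2 mM EDTA and resuspended in Krebs-Ringer phosphate buffer with 0.1% BSA and 0.1% glucose. 1 × 10^5 cells were incubated with 50 pM 125I-chemokine plus antagonist for 1 h at 37 °C to reach equilibrium. Nonspecific binding was taken with 100 nM unlabeled chemokine. Ice-cold buffer was then added.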

For experiment [2], the target named is T2, C-C chemokine receptor type 1 (Homo sapiens, UniProt P32246).
T2 sequence (P32246 whole entry): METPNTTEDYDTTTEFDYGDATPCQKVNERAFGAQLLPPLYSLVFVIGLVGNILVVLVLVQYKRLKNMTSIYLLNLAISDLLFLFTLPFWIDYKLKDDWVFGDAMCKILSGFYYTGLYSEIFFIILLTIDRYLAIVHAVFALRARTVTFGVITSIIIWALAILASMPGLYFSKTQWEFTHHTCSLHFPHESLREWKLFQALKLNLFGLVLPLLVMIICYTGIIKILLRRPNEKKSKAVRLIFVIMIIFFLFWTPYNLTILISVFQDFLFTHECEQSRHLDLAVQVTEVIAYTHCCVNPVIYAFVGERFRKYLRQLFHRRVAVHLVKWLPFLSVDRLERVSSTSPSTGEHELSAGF
The experiment can be described thus: Inhibitory activity against [125I]-MIP-1 alpha binding to human CCR1 receptors. The procedure, abridged:
as §1

In experiment [1], `CC[N+]1(CC2CCCCCCC2)CCC(NC(=O)C2c3ccccc3Oc3ccccc32)CC1` (stereo unspecified) returned an IC50 of 660 nM. Turning to `O=C(NC1CCN(CC2CCCCCCCCC2)CC1)C1c2ccccc2Oc2ccccc21`, the IC50 in experiment [1] was above 10000 nM; in experiment [2] it was 800 nM. In the same order, the values of `O=C(NC1CCN(CC2CCCCCCC2)CC1)C(c1ccccc1)c1ccccc1` are above 10000 nM and 1100 nM. Turning to `O=C(NC1CCN(CC2CCCCCCC2)CC1)c1c2ccccc2cc2ccccc12`, the IC50 in experiment [1] and in experiment [2] was above 10000 nM in each case. Regarding `O=C(NC1CCN(Cc2ccccc2)CC1)C1c2ccccc2Oc2ccccc21`, the IC50 in experiment [1] and in experiment [2] was above 10000 nM in each case. As for `C[N+]1(CC2CCCCCCC2)CCC(NC(=O)c2c3ccccc3cc3ccccc23)CC1` (stereo unspecified), the half-maximal inhibitory concentration (IC50) in experiment [1] is above 10000 nM; in experiment [2] it was 1800 nM. In the same order, the values of `CC[N+]1(C/C2=C/CCCCCC2)CCC(NC(=O)C2c3cc(Br)ccc3Oc3ccc(Br)cc32)CC1` (stereo unspecified) are 12 nM and 1.9 nM. `C[N+]1(C/C2=C/CCCCCC2)CCC(NC(=O)C2c3ccccc3Oc3ccccc32)CC1` (stereo unspecified): the IC50 was determined as 350 nM in experiment [1] and 2.5 nM in experiment [2].

Take `O=C(NC1CCN(CC2CCCCCCC2)CC1)C1c2cc(Br)ccc2Oc2ccc(Br)cc21`: the concentration for half-maximal inhibition (IC50) in experiment [1] is above 10000 nM; in experiment [2], 5100 nM. In the same order, the values of `CCCC[N+]1(CC2CCCCCCC2)CCC(NC(=O)C2c3ccccc3Oc3ccccc32)CC1` (stereo unspecified) are 380 nM and 5 nM. In the same order, the values of `O=C(NC1CCN(Cc2ccc3ccccc3c2)CC1)C1c2ccccc2Oc2ccccc21` are above 10000 nM and above 10000 nM. In the same order, the values of `CCC[N+]1(C/C2=C/CCCCCC2)CCC(NC(=O)C2c3ccccc3Oc3ccccc32)CC1` (stereo unspecified) are 270 nM and 2.8 nM. With `O=C(NC1CCN(CC2CCCCCCC2)CC1)C1c2ccccc2Oc2ccccc21`, the IC50 was above 10000 nM in experiment [1] and 140 nM in experiment [2]. In the same order, the values of `C=CC[N+]1(CC2CCCCCCC2)CCC(NC(=O)C2c3ccccc3Oc3ccccc32)CC1` (stereo unspecified) are 670 nM and 9.7 nM. On to `O=C(NC1CCN(CC2CCCCCCC2)CC1)C(O)(c1ccccc1)c1ccccc1`, for which the results for the IC50 in experiment [1] and in experiment [2] were above 10000 nM and 1600 nM, respectively. As to `C[N+]1(CC2CCCCCCC2)CCC(NC(=O)C2c3cc(Br)ccc3Oc3ccc(Br)cc32)CC1` (stereo unspecified), the IC50 in experiment [1] was found to be 240 nM. Turning to `O=C(NC1CCN(C/C2=C/CCCCCC2)CC1)C1c2ccccc2Oc2ccccc21`, the figures for the IC50 in experiment [1] and in experiment [2] were 590 nM and 51 nM, respectively. In the same order, the values of `O=C(NC1CCN(CC2CCCCCCC2)CC1)C1c2cc(Cl)ccc2Oc2ccc(Cl)cc21` are above 10000 nM and above 10000 nM. In the same order, the values of `CC[N+]1(CC2CCCCCCC2)CCC(NC(=O)C2c3cc(Br)ccc3Oc3ccc(Br)cc32)CC1` (stereo unspecified) are 140 nM and 3.3 nM. In the case of `O=C(NC1CCN(C/C2=C/CCCCCC2)CC1)C1c2cc(Br)ccc2Oc2ccc(Br)cc21`, the IC50 in experiment [1] turned out to be 2500 nM; in experiment [2] it was 150 nM. For the compound `O=C(NC1CC[N+](Cc2ccccc2)(CC2CCCCCCC2)CC1)C1c2ccccc2Oc2ccccc21` (stereo unspecified), the results for the IC50 in experiment [1] and in experiment [2] were 1300 nM and 370 nM, respectively. On to `CCC[N+]1(CC2CCCCCCC2)CCC(NC(=O)C2c3ccccc3Oc3ccccc32)CC1` (stereo unspecified), for which the IC50 was found to be 270 nM in experiment [1] and 3.6 nM in experiment [2].

On to `O=C(NC1CCN(C/C2=C/CCCCCC2)CC1)C1c2cc(Cl)ccc2Oc2ccc(Cl)cc21`, for which the results for the IC50 in experiment [1] and in experiment [2] were 1900 nM and 240 nM, respectively. For the compound `C[N+]1(CC2CCCCCCC2)CCC(NC(=O)C(c2ccccc2)c2ccccc2)CC1` (stereo unspecified), the values for the IC50 in experiment [1] and in experiment [2] were above 10000 nM and 800 nM, respectively. In the same order, the values of `C[N+]1(CC2CCCCCCC2)CCC(NC(=O)C2c3cc(Cl)ccc3Oc3ccc(Cl)cc32)CC1` (stereo unspecified) are 710 nM and 17 nM. In the same order, the values of `O=C(NC1CCN(CC2CCCCC2)CC1)C1c2ccccc2Oc2ccccc21` are above 10000 nM and 200 nM. Consider `C[N+]1(CC2CCCCCCC2)CCC(NC(=O)C2c3ccccc3Oc3ccccc32)CC1` (stereo unspecified), for which the IC50 in experiment [1] stood at 2100 nM; in experiment [2], 14 nM. For the compound `CCCCCCN1CCC(NC(=O)C2c3ccccc3Oc3ccccc32)CC1`, the IC50 in experiment [1] was above 10000 nM; in experiment [2], 510 nM. In the same order, the values of `CC[N+]1(C/C2=C/CCCCCC2)CCC(NC(=O)C2c3ccccc3Oc3ccccc32)CC1` (stereo unspecified) are 63 nM and 2 nM. In the same order, the values of `CCC[N+]1(CC2CCCCCCC2)CCC(NC(=O)C2c3cc(Br)ccc3Oc3ccc(Br)cc32)CC1` (stereo unspecified) are 140 nM and 3.1 nM.

On to `C[N+]1(CC2CCCCCCC2)CCC(NC(=O)C(O)(c2ccccc2)c2ccccc2)CC1` (stereo unspecified), for which the IC50 was above 10000 nM in experiment [1] and 2100 nM in experiment [2].

Consider `CC[N+]1(C/C2=C/CCCCCC2)CCC(NC(=O)C2c3cc(Cl)ccc3Oc3ccc(Cl)cc32)CC1` (stereo in doubt; 2q), for which the IC50 in experiment [1] worked out at 12 nM; in experiment [2], 1.2 nM. As to `CC[N+]1(C/C2=C/CCCCCC2)CCC(NC(=O)C2c3cc(Cl)ccc3Oc3ccc(Cl)cc32)CC1` (stereo in doubt; 2q-2), the figures for the IC50 in experiment [1] and in experiment [2] were 740 nM and 47 nM, respectively. In the same order, the values of `N#CC(CCCN1CCC(O)(c2ccc(Cl)cc2)CC1)(c1ccccc1)c1ccccc1` [BERLEX COMPOUND] are 5000 nM and 48 nM.

The term IC50 denotes the concentration that inhibits the measured activity by half. Low values mean greater potency in that assay, high ones weaker potency in that assay.
